Calls of active or inactive are those of the source. The rule behind the calls is not given here.
Columns and labels:
[1] = test system: MCF7; test: Cell cycle arrest in human MCF7 cells assessed as increase in accumulation at G2/M phase at 10 uM after 18 hrs by Hoechst 33342 staining based FACS analysis relative to control; assay type: functional
Method in brief: (§1)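 Cells seeded 48 h beforehand, treated 18 h with test compounds at 10 µM or vincristine at 100 nM, then trypsinised and stained with Hoechst 33342 for 60 min; FACS read at 450 nm; % G2/M increase calculated relative to 0.1% DMSO vehicle; mean ± SEM of three independent experiments.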

[2] = test system: PANC-1; test: Cell cycle arrest in human PANC1 cells assessed as increase in accumulation at G2/M phase at 10 uM after 18 hrs by Hoechst 33342 staining based FACS analysis relative to control; assay type: functional; method in brief: as §1
[3] = Binding affinity to recombinant P-gp cys-less mutant (unknown origin) in proteoliposomes assessed as increase in ATP hydrolysis rate after 40 mins by colorimetric assay; design: species or system Homo sapiens
Method in brief: (§2)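 P-gp expressed in High-Five insect cells via recombinant baculovirus, IMAC-purified and reconstituted into proteoliposomes; 0.1-0.5 µg incubated with 2 mM ATP and drug at 10^-9 to 10^-4 M for 40 min at 37 °C; liberated Pi measured colorimetrically; EC50 and extent of stimulation from dose-response fit against drug-free basal activity.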

[4] = test system: NCI/ADR-RES; test: Inhibition of P-gp in human NCI/ADR-RES cells assessed as rate of calcein-AM accumulation at 1 uM by fluorescence assay; assay type: cell-based
Method in brief: (§3)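 Cells seeded at 2 × 10^3/well and grown 2 d, washed and placed in HBSS; test compound added at 2X in HBSS with DMSO ≤1% final, then calcein-AM at 1 µM final; intracellular fluorescence followed over time, rate taken as slope from linear regression.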

[5] = organism: Homo sapiens; test: Binding affinity to recombinant P-gp cys-less mutant (unknown origin) in proteoliposomes assessed as increase in ATP hydrolysis rate at 10^-9 to 10^-4 M after 40 mins by colorimetric assay relative to basal control; method in brief: as §2
[6] = test system: MCF7; test: Antiproliferative activity against human MCF7 cells after 6 days by MTT assay; assay type: functional, cell-based; settings: MCF7, 144 h
Method in brief: (§4)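 Cells seeded overnight at 1500/well, then exposed to a range of concentrations for 6 d; viability by MTT (570 nm, background-subtracted, normalised to untreated control = 100%); EC50 from sigmoidal dose-response fit by non-linear least squares; mean ± SEM of at least 8 independent observations. MCF-7 in MEMα + 10% FBS; NCI/AdrRES in DMEM + 10% FCS with periodic 3 µM doxorubicin selection.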

[7] = test system: NCI/ADR-RES; test: Antiproliferative activity against human NCI/ADR-RES cells after 6 days by MTT assay; assay type: functional, cell-based; settings: 144 h; method in brief: as §4
[8] = Ratio of IC50 for human NCI/ADR-RES cells to IC50 for human MCF7 cells; assay type: functional
Method in brief: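 IC50 in doxorubicin-selected P-gp-expressing NCI/AdrRES cells divided by IC50 in parental MCF-7, each from 6 d MTT viability dose-response curves fitted by non-linear regression.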

[9] = test system: MCF7; test: Cell cycle arrest in human MCF7 cells assessed as increase in accumulation at G2/M phase at 100 nM after 18 hrs by Hoechst 33342 staining based FACS analysis relative to control; assay type: functional; method in brief: as §1
[10] = test system: PANC-1; test: Cell cycle arrest in human PANC1 cells assessed as increase in accumulation at G2/M phase at 100 nM after 18 hrs by Hoechst 33342 staining based FACS analysis relative to control; assay type: functional; method in brief: as §1
[11] = test system: PANC-1; test: Cell cycle arrest in human PANC1 cells assessed as accumulation at G1 phase at 100 nM after 18 hrs by Hoechst 33342 staining based FACS analysis (reference value: 70.7%); assay type: functional
[12] = test system: PANC-1; test: Cell cycle arrest in human PANC1 cells assessed as accumulation at S phase at 100 nM after 18 hrs by Hoechst 33342 staining based FACS analysis (reference value: 11.1%); assay type: functional
[13] = test system: PANC-1; test: Cell cycle arrest in human PANC1 cells assessed as accumulation at G2/M phase at 100 nM after 18 hrs by Hoechst 33342 staining based FACS analysis (reference value: 13.7%); assay type: functional
[14] = test system: PC-3; test: Cytotoxicity against human PC3 cells assessed as reduction in cell viability after 5 days by cellTiter-blue assay; assay type: functional, cell-based; settings: PC-3, 120 h
[15] = test system: MCF7; test: Cytotoxicity against human MCF7 cells assessed as reduction in cell viability after 5 days by cellTiter-blue assay; assay type: functional, cell-based; settings: MCF7, 120 h
[16] = test system: PANC-1; test: Cell cycle arrest in human PANC1 cells assessed as accumulation at G1 phase at 10 uM after 18 hrs by Hoechst 33342 staining based FACS analysis (reference value: 70.7%); assay type: functional
[17] = test system: PANC-1; test: Cell cycle arrest in human PANC1 cells assessed as accumulation at S phase at 10 uM after 18 hrs by Hoechst 33342 staining based FACS analysis (reference value: 11.1%); assay type: functional
[18] = test system: PANC-1; test: Cell cycle arrest in human PANC1 cells assessed as accumulation at G2/M phase at 10 uM after 18 hrs by Hoechst 33342 staining based FACS analysis (reference value: 13.7%); assay type: functional
[19] = organism: Sus scrofa; test: Inhibition of pig tubulin polymerization assessed as Vmax of tubulin polymerization at 10 uM after 60 mins turbidimetric analysis (reference value: 27 +/- 2 milliOD/min)
[20] = test system: MCF7; test: Effect on calcein-AM accumulation in human wild type MCF7 cells at 1 uM by fluorescence assay; assay type: functional, cell-based; method in brief: as §3
[21] = organism: Homo sapiens; test: Inhibition of P-gp in human NCI/ADR-RES cells assessed as potentiation of vinblastine-induced cytotoxicity by measuring combination index at 1 uM compound concentration after 6 days by MTT assay; assay type: cell-based
[22] = organism: Homo sapiens; test: Inhibition of P-gp in human NCI/ADR-RES cells assessed as potentiation of vinblastine-induced cytotoxicity by measuring combination index at 0.3 uM compound concentration after 6 days by MTT assay; assay type: cell-based
[23] = organism: Homo sapiens; test: Inhibition of P-gp in human NCI/ADR-RES cells assessed as potentiation of vinblastine-induced cytotoxicity by measuring combination index at 0.1 uM compound concentration after 6 days by MTT assay; assay type: cell-based
[24] = test system: MCF7; test: Synergistic antiproliferative activity against human MCF7 cells assessed as reduction in cell viability at 1 uM after 6 days in presence of vinblastine by MTT assay; assay type: functional
[25] = test system: MCF7; test: Synergistic antiproliferative activity against human MCF7 cells assessed as reduction in cell viability at 0.3 uM after 6 days in presence of vinblastine by MTT assay; assay type: functional
[26] = test system: MCF7; test: Synergistic antiproliferative activity against human MCF7 cells assessed as reduction in cell viability at 0.1 uM after 6 days in presence of vinblastine by MTT assay; assay type: functional

SMILES: CCNC(=O)N1CCc2c(Br)c3c(c(OC)c2C1c1ccc(OC)c(OC)c1)OCO3 (configuration not stated)
- Activity [1]: -6%
- Activity [2]: 11%

SMILES: CCNC(=O)N1CCc2c(Br)c3c(c(OC)c2C1Cc1ccc(OC)c(OC)c1)OCO3 (configuration not stated)
- Activity [1]: 12%
- Activity [2]: -10%

SMILES: COc1c2c(c(Br)c3c1C(c1ccccc1)N(C)CC3)OCO2 (configuration not stated)
- Activity [1]: 18%
- Activity [2]: -7%

SMILES: CCNC(=O)N1CCc2c(Br)c3c(c(OC)c2C1Cc1cc(OC)c(OC)c(OC)c1)OCO3 (configuration not stated)
- Activity [1]: 5%
- Activity [2]: -4%

SMILES: CCNC(=O)N1CCc2c(Br)c3c(c(OC)c2C1Cc1ccccc1)OCO3 (configuration not stated)
- Activity [1]: 1%
- Activity [2]: -8%

SMILES: COC(=O)C1=C(C)NC(C)=C(C(=O)OCCN(C)Cc2ccccc2)C1c1cccc([N+](=O)[O-])c1 (configuration not stated) [NICARDIPINE]
- EC50 [3]: 4.7 µM
- Activity [4]: 107 RFU/min
- fold change (FC) [5]: 13.6

SMILES: CC[C@]1(O)C[C@@H]2CN(CCc3c([nH]c4ccccc34)[C@@](C(=O)OC)(c3cc4c(cc3OC)N(C)[C@H]3[C@@](O)(C(=O)OC)[C@H](OC(C)=O)[C@]5(CC)C=CCN6CC[C@]43[C@@H]65)C2)C1 [VINBLASTINE]
- IC50 [6]: 0.00036 µM
- IC50 [7]: 0.096 µM
- Ratio IC50 [8]: 267

SMILES: CC[C@]1(O)C[C@H]2CN(CCc3c([nH]c4ccccc34)[C@@](C(=O)OC)(c3cc4c(cc3OC)N(C=O)[C@H]3[C@@](O)(C(=O)OC)[C@H](OC(C)=O)[C@]5(CC)C=CCN6CC[C@]43[C@@H]65)C2)C1 [VINCRISTINE]
- Activity [9]: 283%
- Activity [10]: 265%
- Activity [11]: 21.2%
- Activity [12]: 9.7%
- Activity [13]: 64.1%

SMILES: CCNC(=O)N1CCc2cc3c(c(OC)c2[C@@H]1[C@H]1OC(=O)c2c1ccc(OC)c2OC)OCO3
- EC50 [14]: 6.7 µM
- EC50 [15]: 3.6 µM

SMILES: COc1c2c(c(Br)c3c1C(Cc1ccccc1)N(C)CC3)OCO2 (configuration not stated)
- Activity [1]: 9%
- Activity [2]: 13%

SMILES: CCNC(=O)N1CCc2c(Br)c3c(c(OC)c2C1c1cc(OC)c(OC)c(OC)c1)OCO3 (configuration not stated)
- Activity [1]: 3%
- Activity [2]: 2%

SMILES: CCNC(=O)N1CCc2c(Br)c3c(c(OC)c2C1Cc1ccc(OC)cc1)OCO3 (configuration not stated)
- EC50 [3]: 2.4 µM
- Activity [1]: 208%
- Activity [2]: 175%
- Activity [16]: 53.5%
- Activity [17]: 7.7%
- Activity [18]: 36.8%
- Vmax (milli optical density/minute) [19]: 20
- IC50 [6]: 2.7 µM
- IC50 [7]: 2.5 µM
- Activity [20]: inactive
- Activity [4]: 78 RFU/min
- fold change (FC) [5]: 6.2
- CI [21]: 0.95
- CI [22]: 0.57
- CI [23]: 0.6
- CI [24]: 1.5
- CI [25]: 1.02
- CI [26]: 1.09

SMILES: COc1ccc(CC2c3c(c(Br)c4c(c3OC)OCO4)CCN2C)cc1OC (configuration not stated)
- Activity [1]: 19%
- Activity [2]: 0%
